We go through 2 compounds from ChEMBL document CHEMBL5653631, “A Potent and Selective ULK1 Inhibitor Suppresses Autophagy and Sensitizes Cancer Cells to Nutrient Stress” (iScience, 2018).

Molecules are shown by their SMILES.

The target of experiment [1] is Dual specificity tyrosine-phosphorylation-regulated kinase 1B (Homo sapiens) (UniProt Q9Y463). Briefly: Inhibition of human recombinant DYRK1B at 40 nM in presence of ATP by radiometric assay relative to control.
Experiment [2] addresses Tyrosine-protein kinase Lck (Homo sapiens) (UniProt P06239). Briefly: Inhibition of human recombinant LCK at 40 nM in presence of ATP by radiometric assay relative to control.
Experiment [3] addresses Serine/threonine-protein kinase 33 (Homo sapiens) (UniProt Q9BYT3). Briefly: Inhibition of human recombinant STK33 at 40 nM in presence of ATP by radiometric assay relative to control.
Experiment [4] deals with T1, Beta-adrenergic receptor kinase 1 (Homo sapiens) (UniProt P25098).
T1 sequence (whole entry): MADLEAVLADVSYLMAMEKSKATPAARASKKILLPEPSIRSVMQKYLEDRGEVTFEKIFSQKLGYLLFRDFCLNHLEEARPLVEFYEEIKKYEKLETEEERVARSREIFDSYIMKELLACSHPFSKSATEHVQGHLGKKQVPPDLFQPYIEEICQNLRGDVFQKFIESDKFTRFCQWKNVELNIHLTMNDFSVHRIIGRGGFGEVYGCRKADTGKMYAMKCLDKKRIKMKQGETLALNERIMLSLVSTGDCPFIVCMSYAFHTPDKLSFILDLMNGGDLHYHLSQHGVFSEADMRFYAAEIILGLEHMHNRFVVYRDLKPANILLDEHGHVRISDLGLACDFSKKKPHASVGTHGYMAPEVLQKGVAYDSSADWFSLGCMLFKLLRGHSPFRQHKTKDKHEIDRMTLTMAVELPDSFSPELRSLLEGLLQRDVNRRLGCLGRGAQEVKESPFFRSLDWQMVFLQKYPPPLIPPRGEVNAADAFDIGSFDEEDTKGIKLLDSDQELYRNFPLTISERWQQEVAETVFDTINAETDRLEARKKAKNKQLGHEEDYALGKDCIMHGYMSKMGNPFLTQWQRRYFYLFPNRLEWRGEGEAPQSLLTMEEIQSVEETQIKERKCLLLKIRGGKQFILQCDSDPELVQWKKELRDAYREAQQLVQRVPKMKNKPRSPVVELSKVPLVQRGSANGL
The experiment in a line: Inhibition of human recombinant BARK1 at 500 nM in presence of ATP by radiometric assay relative to control. An outline of the steps: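 Part of a radiometric in vitro activity panel of 327 recombinant human kinases. Each kinase was tested in duplicate at one inhibitor concentration. Activity remaining was expressed as a percentage of the vehicle control, and percent inhibition was taken as 100 minus that value.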

Experiment [5] addresses T2, Testis-specific serine/threonine-protein kinase 3 (Homo sapiens) (UniProt Q96PN8).
T2 sequence (whole entry): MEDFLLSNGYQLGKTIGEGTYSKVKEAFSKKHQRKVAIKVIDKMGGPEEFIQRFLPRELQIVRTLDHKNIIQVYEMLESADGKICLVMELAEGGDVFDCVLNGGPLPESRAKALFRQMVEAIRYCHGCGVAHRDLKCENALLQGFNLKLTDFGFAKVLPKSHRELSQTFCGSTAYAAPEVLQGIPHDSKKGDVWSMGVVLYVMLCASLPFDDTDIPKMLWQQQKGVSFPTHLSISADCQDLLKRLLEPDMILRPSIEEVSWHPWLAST
The experiment in a line: Inhibition of human recombinant TSSK3 at 500 nM in presence of ATP by radiometric assay relative to control.

Experiment [6] has as its target T3, Myosin-IIIb (Homo sapiens) (UniProt Q8WXR4).
T3 sequence (whole entry): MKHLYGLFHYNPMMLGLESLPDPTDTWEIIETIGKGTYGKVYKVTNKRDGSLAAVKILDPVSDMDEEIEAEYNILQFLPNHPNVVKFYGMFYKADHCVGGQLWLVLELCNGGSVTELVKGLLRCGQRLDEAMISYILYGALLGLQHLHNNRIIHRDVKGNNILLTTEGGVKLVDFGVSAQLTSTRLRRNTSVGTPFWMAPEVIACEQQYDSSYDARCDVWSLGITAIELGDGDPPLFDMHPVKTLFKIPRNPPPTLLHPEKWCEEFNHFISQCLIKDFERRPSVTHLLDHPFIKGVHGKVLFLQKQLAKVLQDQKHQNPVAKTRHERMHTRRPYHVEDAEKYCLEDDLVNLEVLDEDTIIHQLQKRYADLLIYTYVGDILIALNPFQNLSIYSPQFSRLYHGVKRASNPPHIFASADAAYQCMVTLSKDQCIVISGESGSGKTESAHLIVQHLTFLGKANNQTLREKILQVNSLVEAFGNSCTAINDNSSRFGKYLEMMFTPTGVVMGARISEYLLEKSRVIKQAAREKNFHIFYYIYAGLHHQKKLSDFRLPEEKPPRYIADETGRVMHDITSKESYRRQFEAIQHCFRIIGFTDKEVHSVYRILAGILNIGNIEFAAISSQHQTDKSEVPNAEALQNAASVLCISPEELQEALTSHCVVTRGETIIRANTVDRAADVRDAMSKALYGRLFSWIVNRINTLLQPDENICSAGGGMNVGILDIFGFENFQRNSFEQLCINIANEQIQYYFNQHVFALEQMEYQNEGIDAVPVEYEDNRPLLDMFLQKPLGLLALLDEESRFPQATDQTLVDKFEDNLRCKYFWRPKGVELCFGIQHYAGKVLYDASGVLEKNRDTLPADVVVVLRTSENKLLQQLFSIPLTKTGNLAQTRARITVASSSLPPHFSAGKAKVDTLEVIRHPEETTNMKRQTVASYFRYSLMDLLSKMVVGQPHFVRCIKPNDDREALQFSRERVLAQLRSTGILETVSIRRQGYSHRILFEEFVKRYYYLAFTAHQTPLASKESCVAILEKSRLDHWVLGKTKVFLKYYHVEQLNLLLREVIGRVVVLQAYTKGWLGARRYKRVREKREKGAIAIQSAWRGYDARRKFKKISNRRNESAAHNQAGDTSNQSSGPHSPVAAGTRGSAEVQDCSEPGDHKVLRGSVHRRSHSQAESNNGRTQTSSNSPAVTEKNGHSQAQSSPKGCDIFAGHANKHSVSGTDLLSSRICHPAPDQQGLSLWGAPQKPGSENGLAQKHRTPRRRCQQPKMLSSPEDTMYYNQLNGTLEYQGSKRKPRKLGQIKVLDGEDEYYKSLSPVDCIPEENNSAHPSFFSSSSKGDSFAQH
Briefly: Inhibition of human recombinant MYO3B at 500 nM related to control ULK1.

Chain of Dual specificity tyrosine-phosphorylation-regulated kinase 1B (Homo sapiens) (Q9Y463 whole entry, looked up): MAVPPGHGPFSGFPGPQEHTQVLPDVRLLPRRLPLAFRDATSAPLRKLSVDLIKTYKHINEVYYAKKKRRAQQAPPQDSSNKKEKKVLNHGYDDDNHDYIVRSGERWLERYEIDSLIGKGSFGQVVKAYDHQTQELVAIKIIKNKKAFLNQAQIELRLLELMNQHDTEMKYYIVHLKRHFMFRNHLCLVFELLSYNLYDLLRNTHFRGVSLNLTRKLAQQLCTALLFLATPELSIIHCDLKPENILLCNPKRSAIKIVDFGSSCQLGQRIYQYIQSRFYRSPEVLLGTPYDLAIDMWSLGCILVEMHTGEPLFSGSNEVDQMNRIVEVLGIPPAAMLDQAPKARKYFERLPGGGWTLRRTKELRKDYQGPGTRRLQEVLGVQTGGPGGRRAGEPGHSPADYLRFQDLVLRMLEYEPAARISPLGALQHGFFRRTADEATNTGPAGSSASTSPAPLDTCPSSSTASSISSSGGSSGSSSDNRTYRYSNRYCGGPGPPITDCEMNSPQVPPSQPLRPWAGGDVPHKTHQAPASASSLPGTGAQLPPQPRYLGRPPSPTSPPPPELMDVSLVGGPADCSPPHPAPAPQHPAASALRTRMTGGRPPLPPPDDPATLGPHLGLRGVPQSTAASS
Chain of Serine/threonine-protein kinase 33 (Homo sapiens) (Q9BYT3 whole entry, looked up): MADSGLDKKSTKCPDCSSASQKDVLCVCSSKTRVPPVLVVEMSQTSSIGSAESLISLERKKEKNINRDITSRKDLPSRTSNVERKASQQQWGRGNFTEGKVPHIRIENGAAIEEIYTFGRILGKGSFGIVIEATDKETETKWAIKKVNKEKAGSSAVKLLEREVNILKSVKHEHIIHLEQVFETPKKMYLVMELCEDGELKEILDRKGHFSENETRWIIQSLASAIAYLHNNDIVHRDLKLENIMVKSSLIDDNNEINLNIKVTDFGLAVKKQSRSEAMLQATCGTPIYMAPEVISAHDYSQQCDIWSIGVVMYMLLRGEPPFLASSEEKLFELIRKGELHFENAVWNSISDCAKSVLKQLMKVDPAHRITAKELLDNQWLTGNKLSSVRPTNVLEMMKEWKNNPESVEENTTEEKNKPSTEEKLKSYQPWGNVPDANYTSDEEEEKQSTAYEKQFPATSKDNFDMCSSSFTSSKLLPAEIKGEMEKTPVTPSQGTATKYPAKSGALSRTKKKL
Chain of Tyrosine-protein kinase Lck (Homo sapiens) (P06239 2-509 limits assumed): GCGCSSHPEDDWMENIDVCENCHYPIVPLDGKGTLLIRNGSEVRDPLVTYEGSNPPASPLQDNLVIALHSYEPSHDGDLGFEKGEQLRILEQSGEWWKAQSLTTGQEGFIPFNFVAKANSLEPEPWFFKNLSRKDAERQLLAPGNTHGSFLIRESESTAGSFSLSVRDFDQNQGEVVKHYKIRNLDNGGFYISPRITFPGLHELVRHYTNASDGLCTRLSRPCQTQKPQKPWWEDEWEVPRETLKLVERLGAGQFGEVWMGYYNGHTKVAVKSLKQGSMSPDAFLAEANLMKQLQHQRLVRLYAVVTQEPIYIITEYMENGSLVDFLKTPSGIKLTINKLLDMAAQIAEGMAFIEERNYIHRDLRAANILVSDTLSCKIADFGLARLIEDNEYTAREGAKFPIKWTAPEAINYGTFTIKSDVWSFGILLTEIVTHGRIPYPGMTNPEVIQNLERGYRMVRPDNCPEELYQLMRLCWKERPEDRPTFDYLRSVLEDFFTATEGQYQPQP

For orientation: inhibition means the share of the control response that was lost under treatment. For the compound `O=C(N[C@@H](C1CC1)C(F)(F)F)c1cc(-c2cnn3cc(-c4ccc(F)cc4)cnc23)cs1`, the inhibition was determined as 31% in experiment [1], 0% in experiment [2] and 19% in experiment [3].

On to `CNC(=O)c1ccccc1Oc1nc(Nc2cc(OC)c(OC)c(OC)c2)ncc1Br`, for which the inhibition in experiment [4] stood at 8%; in experiment [5] it was 0%. For the same compound, the fold change (FC) in experiment [6] turned out to be 0.15.
